Results on 16 compounds are retold here after ChEMBL document CHEMBL3396946, “Design, synthesis and pharmacological evaluation of N-[4-(4-(alkyl/aryl/heteroaryl)-piperazin-1-yl)-phenyl]-carbamic acid ethyl ester derivatives as novel anticonvulsant agents” (Bioorg Med Chem Lett, 2015).

For data set [1], the system named is Mus musculus. The data set is described as follows: Anticonvulsant activity in Swiss albino mouse assessed as reduction in electrical stimulus-induced seizures at 300 mg/kg, ip after 0.5 hrs by maximal electroshock seizure test. In kind it is functional, organism-based. Further details: dose 300 mg/kg. The essentials: (§1)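 Adult male Swiss albino mice; test agents given i.p. at 30, 100 and 300 mg/kg, with animals examined 0.5 h and 4.0 h after injection. Value is the minimal dose protecting half or more of the mice; a dash means no activity at 300 mg/kg.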
A general note: In the maximal electroshock model the usual endpoint is tonic extension of the hind limbs.

In data set [2] the test system is Mus musculus. The data set is described as follows: Anticonvulsant activity in Swiss albino mouse assessed as reduction in electrical stimulus-induced seizures at 300 mg/kg, ip after 4 hrs by maximal electroshock seizure test. Further details: dose 300 mg/kg. In kind it is functional, organism-based. In a few lines:
as §1

The test system of data set [3] is Mus musculus. The data set is described as follows: Anticonvulsant activity in Swiss albino mouse assessed as reduction in clonic seizures at 300 mg/kg, ip after 0.5 hrs by subcutaneous pentylenetetrazole seizure test. In kind it is functional, organism-based. Also on record: dose 300 mg/kg. The essentials:
as §1

Data set [4] deals with Mus musculus. Kind of data set: Anticonvulsant activity in Swiss albino mouse assessed as reduction in clonic seizures at 300 mg/kg, ip after 4 hrs by subcutaneous pentylenetetrazole seizure test. Further details: dose 300 mg/kg. It is filed as functional, organism-based. In a few lines:
as §1

Data set [5] concerns Mus musculus. The data set is described as follows: Neurological toxicity in Swiss albino mouse assessed as motor impairment at 300 mg/kg, ip after 0.5 hrs by rotarod test. In kind it is organism-based. Further details: dose 300 mg/kg, route intraperitoneal. The settings on record: in vivo. In a few lines:
(§2)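 Adult male Swiss albino mice dosed i.p. at 30, 100 and 300 mg/kg, examined at 0.5 h and 4.0 h. Neurotoxicity is scored as failure to hold onto the rotating rod, with three successive trials. Value is the minimal dose active in half or more of the mice.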
(The rotarod test checks motor coordination on a turning rod.)

Data set [6] relates to Mus musculus. The data set is described as follows: Neurological toxicity in Swiss albino mouse assessed as motor impairment at 300 mg/kg, ip after 4 hrs by rotarod test. The settings on record: in vivo. Further details: dose 300 mg/kg, route intraperitoneal. It is filed as organism-based. In a few lines: as §2
Data set [7] relates to Mus musculus. The data set is described as follows: Anticonvulsant activity in Swiss albino mouse model of pentylenetetrazole-induced kindling related chronic epilepsy assessed as reduction in incidence and seizure severity score by at 30 mg/kg, ip administered daily for 5 weeks followed by injection of 30 mg/kg, ip PTZ on every alternate day till full kindling development. In kind it is functional, organism-based. The essentials: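 Adult Swiss albino male mice, randomised to seven groups (n = 8; PTZ group n = 9). Test drug given i.p. over 35 days, with PTZ 30 mg/kg i.p. on alternate days for 5 weeks. Seizures scored visually each week. Mean score ± SEM compared by ANOVA with Tukey's test.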

Data set [8] deals with Mus musculus. The data set is described as follows: Anticonvulsant activity in intraperitoneally dosed Swiss albino mouse assessed as reduction in electrical stimulus-induced seizures after 0.5 hrs by maximal electroshock seizure test. It is filed as functional. The essentials:
as §1

Data set [9] concerns Mus musculus. Kind of data set: Anticonvulsant activity in intraperitoneally dosed Swiss albino mouse assessed as reduction in electrical stimulus-induced seizures after 4 hrs by maximal electroshock seizure test. In kind it is functional. The essentials:
as §1

In data set [10] the test system is Mus musculus. The data set is described as follows: Anticonvulsant activity in intraperitoneally dosed Swiss albino mouse assessed as reduction in clonic seizures after 0.5 hrs by subcutaneous pentylenetetrazole seizure test. It is filed as functional. In a few lines:
as §1

Data set [11] concerns Mus musculus. The data set is described as follows: Anticonvulsant activity in intraperitoneally dosed Swiss albino mouse assessed as reduction in clonic seizures after 4 hrs by subcutaneous pentylenetetrazole seizure test. In kind it is functional. The essentials: as §1
Data set [12] in a line: Neurological toxicity in intraperitoneally dosed Swiss albino mouse assessed as motor impairment after 0.5 hrs by rotarod test. It is filed as organism-based. The settings on record: in vivo, ip, read-out: MTD50.
A short description of data set [13]: Neurological toxicity in intraperitoneally dosed Swiss albino mouse assessed as motor impairment after 4 hrs by rotarod test. As to conditions: in vivo, ip, read-out: MTD50. In kind it is organism-based.
In data set [14] the test system is Mus musculus. The data set is described as follows: Toxicity in Swiss albino mouse assessed as induction of sedation at 100 mg/kg, ip after 0.5 hrs during maximal electroshock seizure test. It is filed as organism-based. Also on record: dose 100 mg/kg, route intraperitoneal. As to conditions: in vivo.

Calls of active or inactive are those of the source. No cut-off for these calls is given here.

With `CCOC(=O)Nc1ccc(N2CCN(CC)CC2)cc1`, the result in the data set with Mus musculus [1], in the data set on Mus musculus [2], in the data set on Mus musculus [3] and in the data set with Mus musculus [4] was inactive. In addition, the Activity entry in the data set with Mus musculus [5] and in the data set with Mus musculus [6] was “Non-toxic” throughout.

As to `CCC1(c2ccccc2)C(=O)NC(=O)NC1=O`, the result with Mus musculus [7] was Active.

With `CCOC(=O)Nc1ccc(N2CCN(C)CC2)cc1`, the result with Mus musculus [1], with Mus musculus [2], with Mus musculus [3] and in the data set on Mus musculus [4] was inactive. Also, the Activity result with Mus musculus [5] and with Mus musculus [6] was “Non-toxic” in each case.

As to `NC(=O)N1c2ccccc2C=Cc2ccccc21` [CARBAMAZEPINE], the MED50 was 30 mg/kg in the data set with Mus musculus [8], 100 mg/kg with Mus musculus [9], 100 mg/kg in the data set on Mus musculus [10] and 300 mg/kg in the data set with Mus musculus [11]. Further, in data set [12], the TD50 at 0.5 h came out at 100 mg/kg. For the same compound, the TD50 at 4 h in data set [13] stood at 300 mg/kg.

As to `CCOC(=O)Nc1ccc(N2CCN(C(=O)c3ccco3)CC2)cc1`, the MED50 in the data set on Mus musculus [9] was 100 mg/kg. Moreover, the outcome in the data set on Mus musculus [1], with Mus musculus [3] and in the data set on Mus musculus [4] was inactive. For the same compound, the Activity result in the data set on Mus musculus [5] and in the data set with Mus musculus [6] was “Non-toxic” throughout.

Take `O=C1NC(=O)C(c2ccccc2)(c2ccccc2)N1` [PHENYTOIN]: the MED50 with Mus musculus [8] and in the data set with Mus musculus [9] was 30 mg/kg in each case. The outcome with Mus musculus [3] and in the data set with Mus musculus [4] was inactive.

With `CCOC(=O)Nc1ccc(N2CCN(c3ccc(Cl)cc3)CC2)cc1`, the MED50 in the data set with Mus musculus [8] came out at 100 mg/kg; in the data set with Mus musculus [9], 300 mg/kg; with Mus musculus [10], 100 mg/kg; in the data set with Mus musculus [11], 100 mg/kg. In addition, the Activity result in the data set with Mus musculus [14] is “Toxic”.

Turning to `CCOC(=O)Nc1ccc(N2CCN(c3ccc(OC)cc3)CC2)cc1`, the MED50 in the data set on Mus musculus [8] and with Mus musculus [11] was 100 mg/kg throughout. For the same compound, the result in the data set on Mus musculus [2] and with Mus musculus [3] was inactive. Besides, the Activity result with Mus musculus [5] and in the data set on Mus musculus [6] was “Non-toxic” throughout.

As to `CCOC(=O)Nc1ccc(N2CCN(C(c3ccccc3)c3ccccc3)CC2)cc1`, the MED50 in the data set on Mus musculus [9] and in the data set on Mus musculus [11] was 300 mg/kg throughout. For the same compound, the result in the data set on Mus musculus [1] and with Mus musculus [3] was inactive. Moreover, the Activity entry in the data set with Mus musculus [5] and with Mus musculus [6] was “Non-toxic” each time.

Regarding `CCCC(CCC)C(=O)O` [VALPROIC ACID], the MED50 in the data set with Mus musculus [11] is 300 mg/kg. The outcome with Mus musculus [1], in the data set on Mus musculus [2] and with Mus musculus [3] was inactive. The Activity result in the data set on Mus musculus [5] and with Mus musculus [6] was “Non-toxic” in each case.

For `CCOC(=O)Nc1ccc(N2CCN(Cc3ccccc3)CC2)cc1`, the MED50 in the data set with Mus musculus [8] and in the data set with Mus musculus [9] was 100 mg/kg throughout. Besides, the result with Mus musculus [3] and in the data set on Mus musculus [4] was inactive. Moreover, the Activity entry in the data set with Mus musculus [5] and in the data set on Mus musculus [6] was “Non-toxic” throughout.

Turning to `CCOC(=O)Nc1ccc(N2CCN(c3ccc(F)cc3)CC2)cc1`, the MED50 with Mus musculus [9] is 300 mg/kg. Further, the result in the data set with Mus musculus [1], in the data set on Mus musculus [2], with Mus musculus [3] and with Mus musculus [4] was inactive. In addition, the Activity result with Mus musculus [5] and in the data set with Mus musculus [6] was “Non-toxic” throughout.

For `CCOC(=O)Nc1ccc(N2CCN(c3ccccc3)CC2)cc1`, the MED50 was determined as 30 mg/kg with Mus musculus [8], 300 mg/kg with Mus musculus [9], 300 mg/kg with Mus musculus [10] and 300 mg/kg in the data set with Mus musculus [11]. In addition, the Activity entry with Mus musculus [5] and in the data set on Mus musculus [6] was “Non-toxic” each time.

As for `CCOC(=O)Nc1ccc(N2CCN(C(=O)c3ccccc3)CC2)cc1`, the MED50 is 100 mg/kg in the data set on Mus musculus [9] and 300 mg/kg in the data set with Mus musculus [11]. Also, in data set [12], the TD50 at 0.5 h came to 300 mg/kg. The TD50 at 4 h in [13] was found to be 300 mg/kg. Also, the outcome with Mus musculus [1] and in the data set with Mus musculus [3] was inactive.

Consider `CCOC(=O)Nc1ccc(N2CCN(c3ccccn3)CC2)cc1`, for which the MED50 in the data set on Mus musculus [8] and with Mus musculus [9] was 100 mg/kg each time. Also, the TD50 at 0.5 h in [12] is 100 mg/kg. The TD50 at 4 h in data set [13] was 100 mg/kg. Further, the outcome in the data set with Mus musculus [3] and in the data set with Mus musculus [4] was inactive.

Take `CCC1(C)CC(=O)NC1=O` (centres undefined) [ETHOSUXIMIDE]: the MED50 in the data set with Mus musculus [10] was determined as 100 mg/kg; in the data set with Mus musculus [11], 300 mg/kg. Further, the result in the data set with Mus musculus [1] and with Mus musculus [2] was inactive. The Activity result in the data set with Mus musculus [5] and in the data set with Mus musculus [6] was “Non-toxic” each time.
